Published values from different studies.
Compare with care: the assays were run in different laboratories.
Target: Serine/threonine-protein kinase Nek5 (NEK5, Homo sapiens, UniProt Q6P3R8)
Residues used in one study (Q6P3R8 1-708): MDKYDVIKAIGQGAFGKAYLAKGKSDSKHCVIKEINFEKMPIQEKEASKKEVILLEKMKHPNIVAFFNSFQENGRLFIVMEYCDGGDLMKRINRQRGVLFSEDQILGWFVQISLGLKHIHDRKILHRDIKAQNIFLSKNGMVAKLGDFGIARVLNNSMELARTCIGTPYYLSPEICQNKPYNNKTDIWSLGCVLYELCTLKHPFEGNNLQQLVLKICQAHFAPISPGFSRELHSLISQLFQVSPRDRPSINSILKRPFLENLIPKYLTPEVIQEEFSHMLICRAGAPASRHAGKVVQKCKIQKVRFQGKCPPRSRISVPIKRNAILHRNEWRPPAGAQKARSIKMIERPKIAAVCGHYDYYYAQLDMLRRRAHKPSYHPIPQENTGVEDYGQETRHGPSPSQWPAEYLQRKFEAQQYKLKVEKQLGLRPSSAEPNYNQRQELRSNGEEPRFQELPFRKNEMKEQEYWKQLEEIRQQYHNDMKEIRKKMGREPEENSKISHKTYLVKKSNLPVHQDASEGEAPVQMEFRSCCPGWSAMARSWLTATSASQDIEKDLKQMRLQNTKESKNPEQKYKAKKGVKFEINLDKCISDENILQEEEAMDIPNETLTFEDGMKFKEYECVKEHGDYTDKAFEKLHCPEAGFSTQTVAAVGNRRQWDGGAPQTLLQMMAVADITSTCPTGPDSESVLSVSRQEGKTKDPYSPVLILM

`O=C(c1ccc(Nc2nccc(-c3cc4ccccc4s3)n2)cc1)N1CCC(N2CCCC2)CC1` has a remaining binding of 15% (binding, competition with immobilised ligand; 1 µM).
For `C[C@H](c1ccc(F)cc1)N(Cc1cccc(C(=O)O)c1)C(=O)c1cnc2ccccc2c1`, the remaining binding was 100% (cell-free assay, competition with immobilised ligand; 1 µM).
`O=C(Nc1c[nH]nc1C(=O)NC1CCNCC1)c1cc(F)cc(F)c1` has a remaining binding of 95% (binding, competition with immobilised ligand; 1 µM).
For `O=C(Nc1cccnn1)N1CCC(=Cc2cccc(Oc3ccc(C(F)(F)F)cn3)c2)CC1`, the remaining binding was 97% (cell-free assay, competition with immobilised ligand; 1 µM).
The remaining binding of `COc1cnc(Nc2cccc(S(N)(=O)=O)c2)nc1N1CCN(c2ccccc2)CC1` is reported as 42% (binding, competition with immobilised ligand; 1 µM).
The remaining binding of `CCOCCn1cc(C(=O)Nc2ccc(-n3nc(-c4cccnc4)cc3C(F)(F)F)cn2)ccc1=O` is reported as 100% (cell-free assay, competition with immobilised ligand; 1 µM).
For `N[C@@H]1CCN(c2nccc(-c3cnn4ncccc34)n2)C1`, the remaining binding was 100% (binding; 1 µM).
`Cn1nc(C(F)(F)F)cc1-c1cnc(N2CCc3cc(S(=O)(=O)Nc4c(F)cc(Cl)cc4F)cc(N4CCCC4=O)c32)nc1` has a remaining binding of 86% (cell-free assay, competition with immobilised ligand; 1 µM).
With `COc1ncc2cc3ccccc3nc2c1C#N` the remaining binding was 88% (cell-free assay, competition with immobilised ligand; 5 µM).
`CC1CCCN1c1nccc(-c2cnn3ncccc23)n1` (stereo not drawn) gave a remaining binding of 100% (binding; 1 µM).
`c1cncc(-c2cccc(Nc3nccc(NC4CCCCC4)n3)c2)c1` has a remaining binding of 49% (binding, competition with immobilised ligand; 10 µM).
The remaining binding of `Cc1cnc(Nc2ccc(C(=O)N3CCC(N4CCCC4)CC3)cc2)nc1-c1cc2ccccc2s1` is reported as 0.1% (binding, competition with immobilised ligand; 1 µM).
`Cc1cc(NC(=O)c2cccc(S(F)(F)(F)(F)F)c2)cc(-n2ccn3nc(-c4cccnc4)cc23)c1` gave a remaining binding of 86.8% (cell-free assay, competition with immobilised ligand; 1 µM).
The remaining binding of `c1cnn2ncc(-c3ccnc(N4CCC45COC5)n3)c2c1` is reported as 97% (binding; 1 µM).
For `CCN1CCN(Cc2ccc(C(=O)Nc3ccc(C)c(Oc4ccc5c(c4)CC(=O)N5)c3)cc2C(F)(F)F)CC1`, the remaining binding was 100% (binding, competition with immobilised ligand; 1 µM).
With `CN(C)c1nccc(-c2cnn3ncccc23)n1` the remaining binding was 100% (binding; 1 µM).
`CNC(=O)[C@@H]1CC[C@@H](n2c(-c3ccc4cnccc4c3)nc3ccc(C(=O)NCc4cccc(C(N)=O)c4)cc32)C1` has a remaining binding of 100% (binding, competition with immobilised ligand; 1 µM).
`Cc1cnn2ncc(-c3ccnc(N(C)C)n3)c2c1` gave a remaining binding of 100% (binding; 1 µM).
`COc1ccc2c(O[C@@H]3C[C@H]4C(=O)N[C@]5(C(=O)O)CC5/C=C\CCCCC[C@H](NC(=O)OC5CCCC5)C(=O)N4C3)cc(-c3csc(NC(=O)C(C)C)n3)nc2c1C` (stereo partly drawn) gave a remaining binding of 98% (cell-free assay, competition with immobilised ligand; 1 µM).
`C[C@@H]1CCN(c2nccc(-c3cnn4ncccc34)n2)C1` has a remaining binding of 100% (binding; 1 µM).
With `O=C(NCCCN1CCOCC1)c1ccc(Nc2nccc(-c3cc4ccccc4s3)n2)cc1` the remaining binding was 4.4% (binding, competition with immobilised ligand; 1 µM).
